Laboratory results: publication PMC7449315 (Journal for Immunotherapy of Cancer, 2020)
Several values for one entry are separate records, joined by “and”; a condition that tells them apart may be missing. Equal entries are not always repeated. Marks after values point to notes of the source that are not given here.

Columns and labels:
[1] = molecular target: tumor IDO1 (Mus musculus, UniProt P28776); type: in vivo; details: MC38 tumor-bearing mice; 30, 75 or 200 mg/kg
In short: (§1)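 Female adult C57BL/6 mice were inoculated subcutaneously with 0.5×10^6 IDO1-expressing MC38 colon carcinoma cells. At average tumor volumes of about 200–250 mm3 they received a single oral dose of the test compound (30, 75 or 200 mg/kg) or vehicle. Plasma, liver and tumor were sampled at 1, 2, 4, 8 and 24 h. Drug, kynurenine and tryptophan were measured by LC-MS/MS, and the kynurenine:tryptophan ratio was derived. Data are mean±SEM.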

[2] = M4112 levels in plasma, liver and tumor of mice bearing MC38 tumors; type: in vivo; details: MC38 tumor-bearing mice
In short: as §1

[3] = phase I trial: plasma pharmacokinetics; type: in vivo, human
In short: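 Patients were dosed orally twice daily. Blood was sampled on cycle 1 days 1 and 15 (predose and 0.5, 1, 2, 3, 4, 6 and 8 h postdose), on day 8 (predose), and on cycle 2 day 1 (predose and 2 h). Plasma drug levels were measured by LC-MS/MS. Non-compartmental analysis gave Cmax, tmax and AUC0–8, dose-normalized values, predose concentrations and day 15/day 1 accumulation. Dose proportionality was tested with a power model.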

[4] = system: advanced solid tumors; test: phase I trial: preliminary antitumor activity; type: in vivo, human
In short: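 Patients with advanced solid tumors received twice-daily oral doses in 28-day cycles. CT or MRI was done at baseline and within 7 days before day 1 of cycles 3, 5 and 7, then every three cycles. The investigator assessed objective response, best overall response, disease control and progression-free survival per RECIST 1.1. Binary endpoints used exact Clopper-Pearson 95% CI and PFS used Kaplan-Meier.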

[5] = 100 to 600 mg two times per day, day 15
[6] = Cycle 1, day 1, 100 mg two times per day, n=3, geometric mean (CV%)
[7] = Cycle 1, day 1, 200 mg two times per day, n=3, geometric mean (CV%)
[8] = Cycle 1, day 1, 400 mg two times per day, n=3, geometric mean (CV%)
[9] = Cycle 1, day 1, 600 mg two times per day, n=3, geometric mean (CV%)
[10] = Cycle 1, day 1, 800 mg two times per day, n=3, geometric mean (CV%)
[11] = Cycle 1, day 8, 100 mg two times per day, n=3, geometric mean (CV%)
[12] = Cycle 1, day 8, 200 mg two times per day, n=3, geometric mean (CV%)
[13] = Cycle 1, day 8, 400 mg two times per day, n=3, geometric mean (CV%)
[14] = Cycle 1, day 8, 600 mg two times per day, n=3, geometric mean (CV%)
[15] = Cycle 1, day 8, 800 mg two times per day, n=3, geometric mean (CV%)
[16] = Cycle 1, day 15, 100 mg two times per day, n=3, geometric mean (CV%)
[17] = Cycle 1, day 15, 200 mg two times per day, n=3, geometric mean (CV%)
[18] = Cycle 1, day 15, 400 mg two times per day, n=3, geometric mean (CV%)
[19] = Cycle 1, day 15, 600 mg two times per day, n=3, geometric mean (CV%)
[20] = Cycle 1, day 15, 800 mg two times per day, n=1, individual value
[21] = Cycle 2, day 1, 100 mg two times per day, n=3, geometric mean (CV%)
[22] = Cycle 2, day 1, 200 mg two times per day, n=2, individual values
[23] = Cycle 2, day 1, 400 mg two times per day, n=3, geometric mean (CV%)
[24] = Cycle 2, day 1, 600 mg two times per day, n=2, individual values
[25] = Cycle 2, day 1, 800 mg two times per day, n=1, individual value

tumor IDO1, sequence (P28776 whole entry): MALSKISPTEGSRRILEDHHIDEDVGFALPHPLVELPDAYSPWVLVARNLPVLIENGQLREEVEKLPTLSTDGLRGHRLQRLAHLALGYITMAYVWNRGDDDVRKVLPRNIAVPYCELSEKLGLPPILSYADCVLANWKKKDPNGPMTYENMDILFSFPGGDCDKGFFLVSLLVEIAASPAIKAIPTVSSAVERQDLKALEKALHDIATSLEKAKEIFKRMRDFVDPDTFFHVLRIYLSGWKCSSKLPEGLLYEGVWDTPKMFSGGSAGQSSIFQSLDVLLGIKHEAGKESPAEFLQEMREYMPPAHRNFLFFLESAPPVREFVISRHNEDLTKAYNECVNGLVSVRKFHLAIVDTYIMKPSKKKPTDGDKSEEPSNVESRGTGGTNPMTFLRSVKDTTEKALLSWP

NS(=O)(=O)[C@H]1CC[C@](F)(CC[C@H]2c3ccccc3-c3cncn32)CC1 [M4112]
kynurenine:tryptophan ratio in the liver and plasma [1]: dose-dependent reduction | exposure to M4112 in the liver compared with both the plasma and the tumor [2]: approximately 10 fold | concentration of M4112 in the tumor by 24 hours post-treatment ([2]; single oral dose): decreased to baseline levels | time at which the concentration of M4112 in the tumor peaked ([2]; single oral dose 30, 75 or 200 mg/kg, post-treatment): 1 to 2 h | increase of mean exposure with dose [3, 5]: greater than dose-proportional | slope estimate of dose proportionality (power model) [3, 5]: 1.46–1.67 | accumulation / autoinduction following two times per day dosing ([3]; 100–600 mg dose range): no appreciable accumulation or evidence of autoinduction | AUC0–8 [3, 6]: 3550 (14.4) ngxh/mL | AUC0–8/dose [3, 6]: 35.5 (14.4) ngxh/mL/mg | Cmax [3, 6]: 806 (9.9) ng/mL | Cmax/dose [3, 6]: 8.06 (9.9) ng/mL/mg | tmax ([3]; Cycle 1, day 1, 100 mg two times per day, n=3, median (min, max)): 1.08 (1.08, 2.12) hours | AUC0–8 [3, 7]: 8740 (13.6) ngxh/mL | AUC0–8/dose [3, 7]: 43.7 (13.6) ngxh/mL/mg | Cmax [3, 7]: 2110 (13.6) ng/mL | Cmax/dose [3, 7]: 10.5 (13.6) ng/mL/mg | tmax ([3]; Cycle 1, day 1, 200 mg two times per day, n=3, median (min, max)): 2.10 (2.07, 3.08) hours | AUC0–8 [3, 8]: 27,700 (21.4) ngxh/mL | AUC0–8/dose [3, 8]: 69.1 (21.4) ngxh/mL/mg | Cmax [3, 8]: 7670 (39.6) ng/mL | Cmax/dose [3, 8]: 19.2 (39.6) ng/mL/mg | tmax ([3]; Cycle 1, day 1, 400 mg two times per day, n=3, median (min, max)): 1.08 (1.07, 1.08) hours | AUC0–8 [3, 9]: 50,400 (7.7) ngxh/mL | AUC0–8/dose [3, 9]: 84.0 (7.7) ngxh/mL/mg | Cmax [3, 9]: 11,700 (24.6) ng/mL | Cmax/dose [3, 9]: 19.6 (24.6) ng/mL/mg | tmax ([3]; Cycle 1, day 1, 600 mg two times per day, n=3, median (min, max)): 1.00 (0.97, 1.07) hours | AUC0–8 [3, 10]: 14,600 (85.1) ngxh/mL | AUC0–8/dose [3, 10]: 18.2 (85.1) ngxh/mL/mg | Cmax [3, 10]: 2770 (83.6) ng/mL | Cmax/dose [3, 10]: 3.47 (83.6) ng/mL/mg | tmax ([3]; Cycle 1, day 1, 800 mg two times per day, n=3, median (min, max)): 2.08 (2.07, 4.12) hours | Cpre [3, 11]: 156 (58.2) ng/mL | Cpre/dose [3, 11]: 1.56 (58.2) ng/mL/mg | Cpre [3, 12]: 96.5 (85.0) ng/mL | Cpre/dose [3, 12]: 0.482 (85.0) ng/mL/mg | Cpre [3, 13]: 1240 (51.6) ng/mL | Cpre/dose [3, 13]: 3.11 (51.6) ng/mL/mg | Cpre [3, 14]: 4410 (54.5) ng/mL | Cpre/dose [3, 14]: 7.35 (54.5) ng/mL/mg | Cpre [3, 15]: 5200 (105.4) ng/mL | Cpre/dose [3, 15]: 6.50 (105.4) ng/mL/mg | AUC0–8 [3, 16]: 4790 (25.4) ngxh/mL | AUC0–8/dose [3, 16]: 47.9 (25.4) ngxh/mL/mg | Cmax [3, 16]: 975 (34.9) ng/mL | Cmax/dose [3, 16]: 9.75 (34.9) ng/mL/mg | Cpre [3, 16]: 221 (20.5) ng/mL | Cpre/dose [3, 16]: 2.21 (20.5) ng/mL/mg | tmax ([3]; Cycle 1, day 15, 100 mg two times per day, n=3, median (min, max)): 3.08 (2.12, 4.13) hour | AUC0–8 [3, 17]: 7580 (11.5) ngxh/mL | AUC0–8/dose [3, 17]: 37.9 (11.5) ngxh/mL/mg | Cmax [3, 17]: 1720 (20.5) ng/mL | Cmax/dose [3, 17]: 8.58 (20.5) ng/mL/mg | Cpre [3, 17]: 199 (53.9) ng/mL | Cpre/dose [3, 17]: 0.997 (53.9) ng/mL/mg | tmax ([3]; Cycle 1, day 15, 200 mg two times per day, n=3, median (min, max)): 2.10 (1.00, 6.08) hour | AUC0–8 [3, 18]: 31,500 (28.8) ngxh/mL | AUC0–8/dose [3, 18]: 78.8 (28.8) ngxh/mL/mg | Cmax [3, 18]: 6560 (27.4) ng/mL | Cmax/dose [3, 18]: 16.4 (27.4) ng/mL/mg | Cpre [3, 18]: 1630 (45.7) ng/mL | Cpre/dose [3, 18]: 4.08 (45.7) ng/mL/mg | tmax ([3]; Cycle 1, day 15, 400 mg two times per day, n=3, median (min, max)): 1.08 (0.50, 3.00) hour | AUC0–8 [3, 19]: 59,500 (12.7) ngxh/mL | AUC0–8/dose [3, 19]: 99.2 (12.7) ngxh/mL/mg | Cmax [3, 19]: 12,100 (2.2) ng/mL | Cmax/dose [3, 19]: 20.2 (2.2) ng/mL/mg | Cpre [3, 19]: 3380 (42.4) ng/mL | Cpre/dose [3, 19]: 5.63 (42.4) ng/mL/mg | tmax ([3]; Cycle 1, day 15, 600 mg two times per day, n=3, median (min, max)): 1.03 (0.93, 2.17) hour | AUC0–8 [3, 20]: 93,200† ngxh/mL | AUC0–8/dose [3, 20]: 116† ngxh/mL/mg | Cmax [3, 20]: 21,100† ng/mL | Cmax/dose [3, 20]: 26.4† ng/mL/mg | Cpre [3, 20]: 9810† ng/mL | Cpre/dose [3, 20]: 12.3† ng/mL/mg | tmax [3, 20]: 2.00† hour | Cpre [3, 21]: 128 (67.7) ng/mL | Cpre/dose [3, 21]: 1.28 (67.7) ng/mL/mg | Cpre [3, 22]: 83.3 ng/mL and 85.2 ng/mL | Cpre/dose [3, 22]: 0.417 ng/mL/mg and 0.426 ng/mL/mg | Cpre [3, 23]: 957 (72.1) ng/mL | Cpre/dose [3, 23]: 2.39 (72.1) ng/mL/mg | Cpre [3, 24]: 1910 ng/mL and 2560 ng/mL | Cpre/dose [3, 24]: 3.18 ng/mL/mg and 4.27 ng/mL/mg | Cpre [3, 25]: 8560† ng/mL | Cpre/dose [3, 25]: 10.7† ng/mL/mg | tmax ([3]; across all dose levels on both days 1 and 15, approximately): 1 to 3 h | M4112 exposure of the 800 mg two times per day cohort ([3]; cycle 1, day 1): initially lower than that of the other dose groups | best overall response stable disease, patients ([4]; 9 of 15 patients): 60.0% | median progression-free survival ([4]; 15 patients): 3.7 months | objective responses ([4]; 15 patients): no objective responses
